{"data": "Measurements gathered from unrelated publications", "target": "Dual specificity mitogen-activated protein kinase kinase 6 (MAP2K6, Homo sapiens, UniProt P52564)", "Sequence (P52564 1-334, as in one of the studies)": "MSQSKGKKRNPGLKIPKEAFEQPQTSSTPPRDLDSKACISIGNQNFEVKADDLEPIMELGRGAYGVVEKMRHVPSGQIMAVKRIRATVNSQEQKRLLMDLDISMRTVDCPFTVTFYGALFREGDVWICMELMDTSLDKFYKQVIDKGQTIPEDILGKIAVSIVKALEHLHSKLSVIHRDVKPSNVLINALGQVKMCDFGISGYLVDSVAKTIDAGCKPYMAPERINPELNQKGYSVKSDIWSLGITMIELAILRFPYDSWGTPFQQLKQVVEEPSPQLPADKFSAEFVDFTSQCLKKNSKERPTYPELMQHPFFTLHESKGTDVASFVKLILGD", "note": "Compare with care: the assays were run in different laboratories."}
{"Structure (SMILES)": "CN([C@@H]1CCc2c(CC(=O)O)c3ccccc3n2C1)S(=O)(=O)c1ccc(F)cc1", "test": "cell-free assay, competition with immobilised ligand", "conditions": "1 µM", "remaining binding": "100%"}
{"Structure (SMILES)": "CNC(=O)[C@@]12C[C@@H]1[C@@H](n1cnc3c(NC)nc(C#Cc4ccc(Cl)s4)nc31)[C@H](O)[C@@H]2O", "test": "binding, competition with immobilised ligand", "conditions": "10 µM", "remaining binding": "17%"}
{"Structure (SMILES)": "CNC(=O)[C@@H]1CC[C@@H](n2c(-c3ccc4cnccc4c3)nc3ccc(C(=O)NCc4cccc(C(N)=O)c4)cc32)C1", "test": "binding, competition with immobilised ligand", "conditions": "1 µM", "remaining binding": "100%"}
{"Structure (SMILES)": "Cc1c(C(=O)O)cc(-c2ccc(C3CCNCC3)cc2)c2ccc(-c3ccc(C(F)(F)F)cc3)cc12", "test": "binding, competition with immobilised ligand", "conditions": "1 µM", "remaining binding": "100%"}
{"Structure (SMILES)": "N[C@@H]1CCN(c2nccc(-c3cnn4ncccc34)n2)C1", "test": "binding", "conditions": "1 µM", "remaining binding": "100%"}
{"Structure (SMILES)": "O=C(NCCCN1CCOCC1)c1ccc(Nc2nccc(-c3cc4ccccc4s3)n2)cc1", "test": "binding, competition with immobilised ligand", "conditions": "1 µM", "remaining binding": "76%"}
{"Structure (SMILES)": "C[C@H](NC(=O)c1cnc2n1[C@](C)(Cc1ccc(C#N)cc1)C(=O)N2c1cc(Cl)c(F)c(Cl)c1)C(=O)NC1(c2ccccn2)CC1", "test": "cell-free assay, competition with immobilised ligand", "conditions": "1 µM", "remaining binding": "80%"}
{"Structure (SMILES)": "c1cncc(-c2cccc(Nc3nccc(NC4CCCCC4)n3)c2)c1", "test": "binding, competition with immobilised ligand", "conditions": "10 µM", "remaining binding": "79%"}
{"Structure (SMILES)": "CS(=O)(=O)N1CCCC(NC(=O)[C@H](CCC2CCCCC2)NC(=O)c2ccc(CNC(=O)c3cnc4ccccn34)cc2)C1 (some centres unmarked)", "test": "cell-free assay, competition with immobilised ligand", "conditions": "0.1 µM", "remaining binding": "72%"}
{"Structure (SMILES)": "C[C@@H]1CCN(c2nccc(-c3cnn4ncccc34)n2)C1", "test": "binding", "conditions": "1 µM", "remaining binding": "100%"}
{"Structure (SMILES)": "CS(=O)(=O)N1CCCC(NC(=O)[C@H](CCC2CCCCC2)NC(=O)c2ccc(CNc3ncnc4c3nnn4-c3ccccc3)cc2)C1 (some centres unmarked)", "test": "cell-free assay, competition with immobilised ligand", "conditions": "0.1 µM", "remaining binding": "67%"}
{"Structure (SMILES)": "C[C@@H](c1ccc(-n2cnc3c(N)ncnc32)cc1)N1CCc2nn(C)c(Cc3ccccc3)c2C1=O", "test": "binding, competition with immobilised ligand", "conditions": "0.1 µM", "remaining binding": "90%"}
{"Structure (SMILES)": "O=C(NCCCN1CCOCC1)c1ccc(Nc2ncc(Cl)c(-c3ccc(Cl)s3)n2)cc1", "test": "binding, competition with immobilised ligand", "conditions": "1 µM", "remaining binding": "87%"}
{"Structure (SMILES)": "CN(C)c1nccc(-c2cnc3ncccn23)n1", "test": "binding", "conditions": "1 µM", "remaining binding": "99%"}
{"Structure (SMILES)": "C=CC(=O)N1CCC(C(=O)NCC(=O)N2CCN(c3nc(-c4cnc(N)nc4C(F)F)nc(N4CCOCC4)n3)CC2)CC1", "test": "binding, competition with immobilised ligand", "conditions": "1 µM", "remaining binding": "100%"}
{"Structure (SMILES)": "Cc1cnn2ncc(-c3ccnc(N(C)C)n3)c2c1", "test": "binding", "conditions": "1 µM", "remaining binding": "100%"}
{"Structure (SMILES)": "Cn1nc(C(=O)NCc2ccc(C(=O)O)cc2)cc1-c1ccc2[nH]ccc2c1", "test": "cell-free assay, competition with immobilised ligand", "conditions": "0.1 µM", "remaining binding": "100%"}
{"Structure (SMILES)": "CN(C)c1nccc(-c2cnn3ncccc23)n1", "test": "binding", "conditions": "1 µM", "remaining binding": "58%"}
{"Structure (SMILES)": "CCC(=O)N[C@@H]1CC[C@H](C(=O)N(C)c2ccc(-c3nc4ccccc4o3)cc2)C1", "test": "cell-free assay, competition with immobilised ligand", "conditions": "1 µM", "remaining binding": "100%"}
{"Structure (SMILES)": "F[C@@H]1CCN(c2nccc(-c3cnn4ncccc34)n2)C1", "test": "binding", "conditions": "1 µM", "remaining binding": "100%"}
{"Structure (SMILES)": "O=C(Nc1c[nH]nc1C(=O)NC1CCNCC1)c1cc(F)cc(F)c1", "test": "binding, competition with immobilised ligand", "conditions": "1 µM", "remaining binding": "100%"}
{"Structure (SMILES)": "c1cnn2ncc(-c3ccnc(N4CCC45COC5)n3)c2c1", "test": "binding", "conditions": "1 µM", "remaining binding": "100%"}
{"Structure (SMILES)": "O=C(c1ccc(Nc2nccc(-c3cc4ccccc4s3)n2)cc1)N1CCC(N2CCCC2)CC1", "test": "binding, competition with immobilised ligand", "conditions": "1 µM", "remaining binding": "33%"}
